Shown are actives, neighbours in structure and some others; about 2% of the full set was active somewhere.
Rpn11 block: inhibitors of human proteasome Rpn11; human 26S proteasome, Ub4-pepOG fluorescence polarization; 20S core pre-blocked with epoxomicin; inhibition, % at 20 µM; hit rate 0.59% among 360,000; AID 588493;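 active = inhibition at 20 µM, scaled to each plate's controls, above about 33%, limit read from the data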
SENP1 FRET inh: SENP1 (human) catalytic domain inhibition; Q9P0U3; recombinant SENP1 catalytic domain, CyPet-SUMO1-YPet FRET cleavage; inhibition, % at 10 µM; hit rate 0.21% among 360,000; AID 624204;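 active = inhibition at least 30% at 10 µM, raw YFP signal under a set limit, fluorescence ratio 0.5 to 1.5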;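 also: 0% = enzyme with DMSO and 100% = no enzyme wells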
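Test system: hSENP1 catalytic domain, recombinant; Amount: 20 pM final SENP1 enzyme; Medium: Tris pH 8 buffer plus EDTA, NaCl, BME, BSA, NP40, catalase; Schedule: 50 min enzyme reaction, room temperature, light-protected; Technique: FRET fluorescence in CFP and YFP emission channels; Controls: no-enzyme wells low, DMSO-plus-enzyme wells high control.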
ATG4B inh: ATG4B (human) cysteine protease inhibition | inhibition, % at 8.33 µM | hit rate 0.51% among 340,000 | Q9Y4P1 | ATG4B cleavage of LC3-PLA2, NBD-HPC fluorescence, 1 h | AID 504462
TPT1 inh: blocks Candida albicans tRNA 2'-phosphotransferase | recombinant caTPT1, FP RNA substrate dephosphorylation | inhibition, % at 5 µM | hit rate 0.81% among 300,000;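 active = inhibition above the mean of all tested compounds plus 3 SD, set per screening campaign, cut at about 24% in these data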;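 also: plate controls were DMSO alone for no effect and ferristatin control at 100 nM for full effect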
HNF4A DNA FP: change in binding of human HNF4 alpha to DNA. AID 1224865. activity change, % at 10 µM. hit rate 0.3% among 360,000. P41235. HNF4a-FITC DNA binding, fluorescence polarization, 1 h; in the data active = activity change above about 30%, passing the limit was not always enough
CSN deneddyl inh: inhibitors of human CSN-mediated cullin deneddylation; Q92905; Purified CSN, SCF-Nedd8-OG deneddylation, fluorescence polarization; inhibition, % at 12.5 µM; hit rate 0.38% among 360,000;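 active = pattern-corrected inhibition above about 35%, with an unprinted fluorescence ratio check between 0.5 and 1.5, limit read from the data, passing the limit was not always enough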;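 also: 0% = enzyme with substrate and 100% = substrate without enzyme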
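Detection – fluorescence polarization · System – HEK293T-derived human Csn5 enzyme · Controls – substrate-only high control, full reaction low control · Timing – 90 min, room temperature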
Rpn11 confirm: confirmation of human proteasome Rpn11 inhibitors | shares compounds with Rpn11 block | purified human 26S proteasome, Ub4-pepOG fluorescence polarization; proteasome pretreated with epoxomicin | inhibition, % at 20 µM | hit rate 29% among 1,900
MMP-2 counter-1: blocks human MMP-2, flagging nonselective RPN11 hits. shares compounds with Rpn11 block. recombinant MMP-2, FRET peptide cleavage fluorescence. inhibition, % at 20 µM. hit rate 4% among 1,900. AID 602330;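 also: human MMP-2 activated beforehand with APMA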
Thrombin inh: counter-screen for RPN11 inhibitors: inhibition of bovine thrombin | shares compounds with Rpn11 block | bovine thrombin cleavage of Ub4-pepOG, fluorescence polarization | inhibition, % at 20 µM | hit rate 13% among 1,900 | AID 602333;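 active = mean inhibition at least 40% at 20 µM, or signal 3 deviations below plate average, so some actives read negative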;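 also: plate controls were thrombin with DMSO for no effect and buffer wells lacking thrombin for full effect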
Target sequence (P00735 whole entry, looked up): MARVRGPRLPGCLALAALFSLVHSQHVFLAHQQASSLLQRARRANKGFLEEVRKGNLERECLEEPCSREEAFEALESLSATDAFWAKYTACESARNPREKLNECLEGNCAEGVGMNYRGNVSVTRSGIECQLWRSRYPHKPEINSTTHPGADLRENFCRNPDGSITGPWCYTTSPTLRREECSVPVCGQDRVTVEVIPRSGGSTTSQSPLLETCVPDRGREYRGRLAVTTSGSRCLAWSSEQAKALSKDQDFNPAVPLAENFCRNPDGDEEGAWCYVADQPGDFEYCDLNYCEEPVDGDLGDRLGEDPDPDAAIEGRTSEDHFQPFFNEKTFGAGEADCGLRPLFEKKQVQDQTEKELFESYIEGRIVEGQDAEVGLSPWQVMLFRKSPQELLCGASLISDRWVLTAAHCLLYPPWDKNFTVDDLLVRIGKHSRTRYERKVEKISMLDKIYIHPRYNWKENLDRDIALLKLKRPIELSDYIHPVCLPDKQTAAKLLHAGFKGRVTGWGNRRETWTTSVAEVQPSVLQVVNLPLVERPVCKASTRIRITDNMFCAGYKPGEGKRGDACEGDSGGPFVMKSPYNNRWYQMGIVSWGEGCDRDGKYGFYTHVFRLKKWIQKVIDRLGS
SENP1 inh conf: SENP1 (human) inhibition, single concentration confirmation. shares compounds with SENP1 FRET inh. recombinant SENP1, CyPet-SUMO1-YPet FRET cleavage. inhibition, % at 10 µM. hit rate 34% among 520; in the data active = inhibition mostly above about 35%, no sharp cut-off; inactive = mostly below about 32%;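 also: 0% = enzyme with DMSO and 100% = no enzyme control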
SENP1 kin conf: SENP1 (human) inhibition, kinetic confirmation. inhibition, % at 10 µM. hit rate 26% among 520. AID 651690. shares compounds with SENP1 FRET inh. recombinant SENP1, CyPet-SUMO1-YPet FRET kinetic cleavage; in the data active = inhibition mostly above about 32%, no sharp cut-off; inactive = mostly below about 29%;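 also: 0% = DMSO with enzyme and 100% = no enzyme substrate only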
CSN deneddyl val: Csn5 (human) deneddylation inhibition, single-concentration validation. shares compounds with CSN deneddyl inh. Csn5 deneddylation of SCF-Nedd8OG, fluorescence polarization, 90 min. inhibition, % at 16.6 µM. hit rate 62% among 540. AID 720654; in the data active = inhibition above about 50%;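 also: 0% = DMSO with enzyme and 100% = no enzyme wells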
MMP-2 counter-2: MMP-2 (human) inhibition, counter-screen for CSN hits. shares compounds with CSN deneddyl inh. recombinant MMP-2, FRET substrate fluorescence, 60 min. inhibition, % at 16.6 µM. hit rate 33% among 540. AID 720655;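 active = corrected plate-normalized z-score of 5 or more, or -5 or less, or inhibition of 15% or more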;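 also: plate controls were DMSO wells with enzyme for no effect and buffer wells lacking MMP-2 for full effect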
Thrombin cntr: blocks bovine thrombin in a CSN deneddylation counter-screen; hit rate 49% among 540; inhibition, % at 16.6 µM; shares compounds with CSN deneddyl inh; bovine thrombin cleavage of Ub4-pepOG, fluorescence polarization;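 active = inhibition at or above a set limit, with a fluorescence interference ratio between 0.5 and a set maximum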
* marks the source's active call; other numbers are inactive results; x = no result given. Rule as the data show it, unless noted: active = inhibition above about 40%; inactive = the rest.

SMILES	Rpn11 block	SENP1 FRET inh	ATG4B inh	TPT1 inh	HNF4A DNA FP	CSN deneddyl inh	MMP-2 counter-2	Thrombin cntr	others
c1ccc2c(c1)[IH]c1ccccc1-2	8.6	-0.4	10.3	x	-3.3	-3.5	x	x
Cc1ccccc1NC(=NCCCN1CC1)Nc1ccccc1C	92.3*	0.7	5.2	x	174.0	117.2*	25.7*	29.2*	Rpn11 confirm=98.9*;MMP-2 counter-1=-127.7;Thrombin inh=52.5*;CSN deneddyl val=-59.3
Cc1cccc(N2C(=O)NC(=O)/C(=C\c3ccc(N4CCOCC4)cc3)C2=O)c1	-1.4	-2.5	-12.7	10.5	0.4	2.2	x	x
O=C(N/N=C/c1c(O)n(Cc2ccccc2)c(=O)[nH]c1=O)c1ccccc1O	14.0	-28.7	-9.1	5.5	0.5	-0.3	x	x
O=C1NC(=O)N(Cc2ccc(F)cc2)C(=O)/C1=C\c1ccc([N+](=O)[O-])s1	35.0	3.6	12.5	22.9	-9.2	35.4*	15.1*	-0.3	CSN deneddyl val=34.1
CCOc1cccc(N2C(=O)/C(=C/c3ccco3)C(=O)NC2=S)c1	x	-8.2	16.1	19.8	-45.2	39.1*	34.0*	9.8
O=C1NC(=S)N(c2ccccc2)C(=O)/C1=C/c1ccco1	75.6*	-18.0	58.6*	12.3	-43.4	53.3*	45.7*	38.6	Rpn11 confirm=90.3*;MMP-2 counter-1=60.9*;Thrombin inh=24.1
C[C@@H]1CN([C@H](C)CO)C(=O)CCCn2nncc2CO[C@H]1CN(C)C(=O)Oc1ccc2ccccc2c1	-2.2	1.4	x	x	-0.7	-3.3	x	x
COC1=C(OC)[C@]23CCc4ccc(OC)c(OC)c4[C@]2(CCN3C)CC1=O	2.9	-1.5	-3.3	x	-1.0	-4.1	x	x
COc1ccc(-n2c(-c3ccc(C)cc3)nc3ccccc3c2=O)cc1	2.9	-1.0	23.9	-5.1	0.1	-1.3	x	x
Cn1c(O)c(/C=C2\C=Nc3ccccc32)c(=O)n(C)c1=O	x	53.7*	-7.3	20.4	0.9	100.3	x	x	SENP1 inh conf=3.8;SENP1 kin conf=8.2
COc1ccccc1/C=C1\C(=O)NC(=S)N(c2ccccc2)C1=O	23.1	-10.9	-3.7	5.6	0.3	5.2	x	x
COc1ccc(-n2c(/C=C/c3ccc(O)cc3)nc3ccccc3c2=O)cc1	48.2*	-20.5	36.0	7.6	5.8	6.2	x	x	Rpn11 confirm=15.3;MMP-2 counter-1=47.0*;Thrombin inh=3.7
Cc1cc(/C=C2/C(=O)NC(=O)N(Cc3ccco3)C2=O)c(C)n1-c1ccccc1	11.8	-30.3	-0.6	23.1	-3.8	14.9	x	x
COc1ccccc1N1CCN(Cc2ccccc2Cl)CC1	2.0	35.0*	-9.1	-1.2	1.9	0.2	x	x	SENP1 inh conf=-4.5;SENP1 kin conf=1.8
O=Cc1c(C(=O)O)n(Cc2ccc(F)cc2Cl)c2ccccc12	7.4	7.1	4.0	x	-2.2	0.8	x	x
O=C1NC(=O)N(c2cccc(Cl)c2)C(=O)/C1=C\c1ccc(Sc2nc3ccccc3[nH]2)o1	58.4*	-15.7	23.9	-30.5	16.5	37.9*	-7.5	25.2*	CSN deneddyl val=8.2
COc1ccc(OC)c(-n2c(O)c(/C=C3\C(C)=Nc4ccccc43)c(=O)[nH]c2=O)c1	x	81.9*	-5.4	22.4	13.2	26.1	x	x	SENP1 inh conf=10.2;SENP1 kin conf=11.7
Cc1cc(C=C2C(=O)N(C)C(=S)N(C)C2=O)c(C)n1-c1ccncc1	42.1*	8.2	10.1	18.7	-6.4	9.9	x	x	Rpn11 confirm=7.3;MMP-2 counter-1=-10.0;Thrombin inh=11.1
CN1CCN(c2nc3c(c(=O)[nH]2)CCC3)CC1	-6.7	1.4	3.4	1.0	-4.3	-5.7	x	x
CCCCCCCSc1cc(OC)c(CCNC)cc1OC	-3.4	2.5	10.9	0.8	3.9	-5.3	x	x
O=P(NS(=O)(=O)c1ccccc1)(Oc1ccccc1)Oc1ccccc1	-1.8	2.6	-10.3	-1.1	3.7	3.3	x	x
CCC1(C)OC(c2ccccc2)=C/C(=C/C=C2C(=O)NC(=O)NC2=O)O1 (configuration not stated)	x	-26.5	-0.9	x	180.1	78.1*	-16.1	50.7*	CSN deneddyl val=138.7*
COC(=O)C1=Nc2ccccc2/C1=C\c1c(O)n(C)c(=O)n(C)c1=O	23.0	-15.7	-5.8	11.3	3.3	1.6	x	x
CCOC(=O)c1c(-n2c(C)cc(C=C3C(=O)NC(=S)NC3=O)c2C)sc2c1CCCC2	43.0*	-23.4	6.0	20.0	-5.8	49.0*	31.3*	12.2	Rpn11 confirm=34.7;MMP-2 counter-1=23.1;Thrombin inh=17.1;CSN deneddyl val=82.8*

Source: PubChem
